Most compounds without a hit are left out; they make up all but 2.7% or so of the library.
ABHD4 inh = ABHD4 inhibitors, primary screen, biochemical, fluorescence polarization, mouse. purified mABHD4, FP-Rh probe fluorescence polarization. inhibition, % at 8.92 µM. 370,000 compounds, 0.54% hits. AID 720543, 2013;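 active means inhibition exceeding the mean over every tested compound plus 3 SD, cut at about 30% in these data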;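 further: 0% = plate median of compound wells and 100% = S159A mutant with DMSO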
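Test system: mABHD4 protein | Buffer or medium: HEPES pH 7.0 buffer, 150 mM NaCl, 0.01% Pluronic F-127 | Probe or stimulus: FP-Rh fluorescent activity-based probe, added after compound pre-incubation | Timing: Pre-incubation 45 min, probe exposure 60 min, at 25 °C | Technique: Fluorescence polarization, excitation 525 nm, emission 598 nm, BODIPY TMR filters | Repeats: Single well per compound (singlicate)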
SIAE inh = human SIAE inhibitors, primary screen, biochemical, fluorescence polarization, FP-Rh probe, 1536-well HTS | Sialate O-acetylesterase (Homo sapiens), Q9HAT2 | SIAE FP-Rh probe binding | inhibition, % at 9.66 µM | 370,000 compounds, 0.69% hits | AID 1053197, 2014;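 active means inhibition above a cutoff: mean of compounds within the control limits plus 3 SD of those, cut at about 17% in these data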;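 further: 0% = plate median of compound wells and 100% = probe without SIAE protein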
Target sequence (Q9HAT2 whole entry, looked up): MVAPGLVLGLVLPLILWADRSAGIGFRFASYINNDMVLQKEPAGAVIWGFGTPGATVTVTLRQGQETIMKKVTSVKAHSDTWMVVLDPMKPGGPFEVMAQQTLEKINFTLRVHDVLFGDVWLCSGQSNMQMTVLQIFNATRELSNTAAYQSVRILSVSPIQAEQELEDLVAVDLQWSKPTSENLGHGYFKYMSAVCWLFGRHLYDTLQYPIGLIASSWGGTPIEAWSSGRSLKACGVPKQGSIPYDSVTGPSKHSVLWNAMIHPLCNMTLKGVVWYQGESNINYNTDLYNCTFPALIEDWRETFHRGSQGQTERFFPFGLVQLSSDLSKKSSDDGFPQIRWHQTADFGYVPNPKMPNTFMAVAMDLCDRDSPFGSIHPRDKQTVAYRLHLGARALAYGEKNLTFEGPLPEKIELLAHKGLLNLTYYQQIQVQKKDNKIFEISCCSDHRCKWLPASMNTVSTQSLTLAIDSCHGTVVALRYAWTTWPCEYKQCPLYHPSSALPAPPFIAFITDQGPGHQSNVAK
TCR-CD3 inh = inhibitors of human TCR-CD3 interaction, primary screen, biochemical, fluorescence, TAMRA-labeled TCR probe | inhibition, % at 9.4 µM | 360,000 compounds, 0.37% hits | T-cell receptor (TCR) | AID 651800, 2012; in the data active means inhibition above about 19%;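 further: recombinant mutant TCR 2C K166C tagged with TAMRA read by polarization; 0% = receptor in buffer alone and 100% = receptor with positive control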
HTRA1 inhibitor = HTRA1 serine protease inhibitors, primary screen, biochemical, fluorescence polarization, HTS | recombinant HTRA1, FP-rhodamine activity-based probe | inhibition, % at 5.96 µM | 340,000 compounds, 0.5% hits | AID 504803, 2011; in the data active means inhibition above about 36%;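 further: 0% = enzyme with DMSO and 100% = wells lacking enzyme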
PRMT1 inh = PRMT1 methyltransferase inhibitors, primary screen, biochemical, fluorescence polarization | recombinant PRMT1, activity-based probe fluorescence polarization | inhibition, % at 2.79 µM | AID 652257, 2013 | Protein arginine N-methyltransferase 1 (Homo sapiens), Q99873 | 370,000 compounds, 1.3% hits;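 active means inhibition above about 21% made by adding two undisclosed values, limit read from the data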
SIAE inh conf = human SIAE inhibitors, retest, confirmation, biochemical, fluorescence polarization, FP-Rh probe, triplicate; SIAE FP-Rh activity-based probe; 2,300 compounds, 13% hits; shares compounds with SIAE inh; inhibition, % at 9.66 µM;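 active means mean inhibition of the replicates above the hit cutoff set in the primary screen, cut at about 17% in these data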;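 further: 0% = SIAE with DMSO and probe and 100% = probe without SIAE; inhibitors lower polarization as more probe stays unbound to SIAE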
Starred values were filed as active, the others as inactive; . = not tested or not shown.

SMILES	ABHD4 inh	SIAE inh	TCR-CD3 inh	HTRA1 inhibitor	PRMT1 inh	SIAE inh conf
COc1ccc2oc(=O)c(C(=O)NCc3ccc(F)cc3)cc2c1	0.8	62.2*	-5.2	1.9	0.8	1.9
Cc1cc(C)nc(SCCC(=O)Nc2ccccc2)n1	0.8	1.2	-3.0	4.5	-3.0	.
CCOC(=O)c1sc(Nc2nc3cc4c(cc3s2)OCO4)cc1C	0.2	19.0*	-9.8	7.8	0.5	6.8
N#CC1CCN(c2nc(-c3ccc(Br)cc3)cs2)CC1	-4.6	-3.8	.	.	-0.8	.
COc1cccc(C2C3=C(CCCC3=O)Nc3[nH]n(-c4ccccc4)c(=O)c32)c1 (stereo not given)	-4.5	19.4*	7.7	6.3	-3.7	1.0
O=C1CCC[C@H]2[C@@H](Cc3ccccc3)[C@@H](O)CC[C@]23CCCN13	5.3	-1.7	.	.	-1.8	.
CCN(CC)S(=O)(=O)c1ccc2c(c1)nc(CCC(=O)Nc1ccccc1Cc1ccccc1)n2CC	7.4	2.1	3.6	-34.1	-0.5	.
Cc1cc(NS(=O)(=O)c2ccc(Nc3nc(-c4ccc(C)c(C)c4)cs3)cc2)no1	21.7	11.7	-2.1	-45.5	6.1	.
O=C(O)c1ccc(N2C(=O)CC(N3CCN(c4cccc(C(F)(F)F)c4)CC3)C2=O)cc1 (stereo not given)	-1.1	0.7	4.3	-6.6	17.2	.
O=C(Oc1cccc(-n2cnnn2)c1)C1CCCCC1	-1.9	22.5*	5.6	-2.8	-0.6	17.2*
COc1cccc2c(N/N=C/c3ccccc3)cc(C)nc12	5.0	5.1	2.1	3.1	0.8	.
CCc1cccc(NC(=O)Cn2cc3c(n2)CCCC3)c1	-7.1	0.2	0.1	-9.5	-4.5	.
COc1ccc(NC(=O)NNC(=O)COc2ccc3ccccc3c2)cc1	1.2	17.6*	-1.9	-3.1	-1.2	-3.8
COc1ccc(NC(=S)N/N=C2\CC(C)(C)Oc3ccc(O)cc32)cc1	6.7	34.6*	7.9	9.6	6.2	28.3*
COc1ccc(N=C2SC(C(=O)O)CC(=O)N2Cc2ccc(OC)c(OC)c2)cc1 (stereo not given)	3.6	80.1*	2.1	0.1	-0.9	-0.6
COc1ccc(C2(O)CN(c3ccc(C)cc3)C3=[N+]2CCCC3)cc1 (stereo not given)	3.9	20.0*	3.4	-4.5	-1.2	9.7
CC(C)CNC(=O)OCc1cn(Cc2cccc(F)c2)nn1	4.7	5.6	.	.	-3.1	.
Cc1cc2ccccn2c1C(=O)c1ccc(S(=O)(=O)N(C)C)cc1	-3.7	18.9*	-4.1	-6.1	-0.6	0.8
Cc1cc2ccccn2c1C(=O)c1ccc(F)cc1	6.6	-6.4	-1.3	-5.8	4.4	.
COc1ccc(NC(=S)NNC(=O)c2cccs2)cc1	10.4	17.8*	-3.7	-0.1	3.5	1.3
COc1ccc2oc(=O)c(-c3csc(Nc4cccc(O)c4)n3)cc2c1	10.6	39.2*	0.7	-6.8	-0.6	-4.8
CC(=O)Nc1ccc(NC(=O)c2ccccc2C)cc1	-4.2	18.2*	6.1	3.3	1.8	3.7
CN(C)c1ccc(N=Cc2nc(-c3ccccc3)oc2O)cc1	1.0	18.3*	0.6	0.5	-4.3	14.8
Nc1ccc(N2CCOCC2)c(S(=O)(=O)Nc2ccccc2Cl)c1	18.9	38.9*	18.8	9.8	1.3	1.8
O=C(CCl)N1N=C(c2cccs2)CC1c1ccco1 (stereo not given)	-6.6	-6.1	4.7	3.2	4.7	.
Cc1ccc(-c2nc3c(c(=O)[nH]c(=O)n3Cc3ccccc3)n2Cc2ccccc2)o1	-6.1	-5.6	6.6	-42.0	4.4	.

Bioassay records (PubChem)
